# Bioassay records (PubChem BioAssay)
# This is a sample that favours compounds with a hit; in the whole collection about 1.8% have one here.
# HTRA1 inh: HTRA1 (human) protease inhibition; Q92743; recombinant HTRA1, FP-rhodamine activity-based probe, fluorescence polarization; inhibition, % at 5.96 µM; hit rate 0.5% among 340,000; AID 504803; in the data active = inhibition above about 36%
# TCR CD3 inh: human TCR-CD3 binding inhibition; TAMRA-labeled TCR probe fluorescence, biochemical; inhibition, % at 9.4 µM; hit rate 0.37% among 360,000; AID 651800; in the data active = inhibition above about 19%;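 also: recombinant mutant TCR 2C K166C tagged with TAMRA read by polarization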
# DDE Tn7 FP inh: disrupts Tn7 cyclic peptide binding to fibrin D-Dimer-E complex. P02675. FP displacement of FITC-Tn7 peptide from fibrin DD(E); 0% = median of compound wells per plate. inhibition, % at 8.3 µM. hit rate 0.13% among 370,000. AID 720508;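 active = inhibition above the mean of compounds falling within the control limits plus 3 SD of them, cut at about 14% in these data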
#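 Assay system: human fibrin DD(E). Input: DD(E) 2 µM final. Medium: Tris buffer with calcium and detergent, pH 7.8. Compound dosing: single point at 8.3 µM. Timing: 10 min plus 3 h, room temperature. Technique: fluorescence polarization of the labelled Tn7 tracer. Read-out: percent inhibition. Replicates: singlicate testing.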
# SIAE primary: blocks human sialic acid acetylesterase. inhibition, % at 9.66 µM. hit rate 0.69% among 370,000. SIAE FP-Rh probe binding, fluorescence polarization. Q9HAT2;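 active = inhibition above a cutoff: mean of compounds within the control limits plus 3 SD of those, cut at about 17% in these data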
# DDE Tn6 FP inh: DD(E)-Tn6 binding inhibition, primary FP screen. P02675. inhibition, % at 8.3 µM. hit rate 0.21% among 370,000. Fibrin DD(E) TRITC-Tn6 fluorescence polarization displacement;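 active = inhibition above a per-campaign cutoff: mean of compounds within control limits plus 3 SD, cut at about 15% in these data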
# ABHD4 inh: inhibitors of mouse ABHD4; Q8VD66; inhibition, % at 8.92 µM; AID 720543; purified mABHD4, FP-Rh probe fluorescence polarization; hit rate 0.54% among 370,000;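 active = inhibition exceeding the mean over every tested compound plus 3 SD, cut at about 30% in these data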
# Target sequence (Q8VD66 whole entry, looked up): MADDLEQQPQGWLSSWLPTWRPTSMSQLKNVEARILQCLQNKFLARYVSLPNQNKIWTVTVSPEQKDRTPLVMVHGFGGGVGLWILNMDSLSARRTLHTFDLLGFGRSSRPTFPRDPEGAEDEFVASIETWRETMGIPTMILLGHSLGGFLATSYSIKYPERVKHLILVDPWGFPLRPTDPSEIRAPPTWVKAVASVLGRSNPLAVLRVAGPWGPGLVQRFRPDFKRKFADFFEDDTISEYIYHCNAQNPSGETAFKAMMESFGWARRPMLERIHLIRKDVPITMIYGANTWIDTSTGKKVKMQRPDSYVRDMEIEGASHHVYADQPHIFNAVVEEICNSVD
#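 Test system: mouse ABHD4 enzyme, wild type. Reagent: FP-Rh fluorescent activity-based probe, added after compound pre-incubation. Timing: pre-incubation 45 min, probe exposure 60 min, at 25 °C. Technique: FP readout, ex 525 nm / em 598 nm. Benchmarks: high control S159A mutant with DMSO, low control median of compound wells.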
# SIAE inh conf: confirmation of human SIAE inhibitors; shares compounds with SIAE primary; SIAE FP-Rh activity-based probe, fluorescence polarization; inhibition, % at 9.66 µM; hit rate 13% among 2,300;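 active = mean inhibition of the replicates above the hit cutoff set in the primary screen, cut at about 17% in these data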;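 also: inhibitors lower polarization as more probe stays unbound to SIAE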
# Numbers stand for hits; . = inactive; / = no result given.
SMILES,HTRA1 inh,TCR CD3 inh,DDE Tn7 FP inh,SIAE primary,DDE Tn6 FP inh,ABHD4 inh,SIAE inh conf
O=C(Nc1ccc(N2CCOCC2)cc1)c1ccc([N+](=O)[O-])cc1,.,.,.,17,.,.,.
Cc1ccccc1N1CCN(S(=O)(=O)N(C)C)CC1,.,.,.,21,.,.,.
COc1cc(NC(=S)NCCc2c[nH]c3ccccc23)c(OC)cc1Cl,.,.,.,20.4,.,.,.
CN1/C(=C/C=C(C#N)C#N)C(C)(C)c2ccccc21,.,.,.,24.6,.,.,80.8
COc1cc(OC)cc(C(=O)Oc2ccc(/C=N/Nc3nc4ccccc4s3)cc2OC)c1,.,.,.,19.1,.,.,17.2
CCOc1ccc(NC(=O)c2cc3ccccc3cc2O)cc1,.,.,.,18,.,.,.
CCC1(c2ccc(F)cc2)NC(=O)N(CC(=O)N(C)C2CCS(=O)(=O)C2)C1=O (stereo not drawn),.,.,.,21.2,.,.,.
COc1ccc(N2C(=O)c3cccc4c(N(C)CCO)ccc(c34)C2=O)cc1,.,.,.,.,.,.,/
c1ccc(-c2nc3ccccc3[nH]2)nc1,.,.,.,.,.,.,/
Cc1ccc(NC(=O)Cn2c(CCC(=O)O)ccc2-c2cccs2)cc1Cl,.,.,.,126,.,.,.
COC(=O)[C@]12C[C@H](CC(=O)NCCC(C)C)C(=O)N(CCC3=CCCCC3)C1=C[C@H](C(C)C)O[C@@H]2C1CC1,/,/,.,.,.,.,/
COC(=O)C1CN(C2CC2)CCS(=O)(=O)N1Cc1cn(Cc2ccc(F)cc2)nn1 (stereo not drawn),/,/,.,.,.,.,/
COc1ccc(Nc2nc(NC(C)(C)C)nc(N3CCOCC3)n2)c(OC)c1,.,.,.,.,.,.,/
O=C1C=C(c2ccccc2)C[C@@H](c2ccc(Cl)cc2)C1,.,.,.,26,.,.,.
CC1CCC2(CC1)CCC2NCc1ccc(Cl)c(Cl)c1 (stereo not drawn),/,/,.,.,.,.,/
O=C(Nc1ccc(F)cc1Cl)C1CCCN1S(=O)(=O)c1cccc2cccnc12 (stereo not drawn),/,/,.,.,.,.,/
COC1=C[C@H](C(=O)NCc2ccc(Br)cc2)C(C)C(c2ccccc2)CC1=O (stereo partly drawn),/,/,.,.,.,.,/
Cc1c(C2(O)CCCCC2)[nH]c2ccc(C#N)cc12,.,.,.,18,.,.,.
O=C(C[n+]1cccc2ccccc21)c1ccc(Br)cc1,.,.,.,20.3,.,.,.
O=C(c1ccc([N+](=O)[O-])cc1)N1CCOCC1,.,.,.,18,.,.,.
C=CCN1C(=O)[C@H](CC(=O)NCC2CCCCC2)[C@@]2(C(=O)OCC)CCCC=C12,/,/,.,.,.,.,/
COc1cc(NC(=O)NC2CCCCN(Cc3cccc(Cl)c3)C2=O)cc(OC)c1 (stereo not drawn),/,/,.,.,.,.,/
O=C(CSc1nc2ccccc2c(=O)[nH]1)c1ccc(O)cc1O,.,.,.,.,.,.,/
CN(C)c1ccc(NC(=O)CSc2nc(N)c(C(=O)Nc3ccc(N(C)C)cc3)s2)cc1,.,.,.,20,.,.,.
CCOc1ccccc1OCCC(=O)NNC(=O)Cn1nc(C)cc1C,.,.,.,17,.,.,.
SMILES,HTRA1 inh,TCR CD3 inh,DDE Tn7 FP inh,SIAE primary,DDE Tn6 FP inh,ABHD4 inh,SIAE inh conf
Cc1ccc(S(=O)(=O)N2CCN(c3ccccc3)CC2)c(C)c1,.,.,.,22.3,.,.,.
COc1cc(/C=N\NC(=O)c2ccc(-c3ccccc3)cc2)cc(OC)c1O,.,.,.,28,.,.,.
O=C(Nc1ccc2ccccc2c1)NC1CCCCN(Cc2cccc(Cl)c2)C1=O (stereo not drawn),/,/,.,.,.,.,/
O=C(CN(Cc1ccc(F)cc1)C(=O)CCC(=O)Nc1ccccn1)NCCc1ccccc1,.,.,.,21,.,.,.
COc1ccc(-n2nnc3c(=O)n(C/C=C/c4ccccc4)cnc32)cc1,.,.,.,20.6,.,.,.
N=C(N)CCCOc1ccccc1-c1ccccc1,.,.,.,20,.,.,.
COc1cc(-c2nnc(CSc3nnc(N)s3)o2)cc(OC)c1OC,.,.,.,.,.,.,/
Cc1ccc(C2=CC(=O)C[C@H](c3ccc(Cl)cc3)C2)cc1,.,/,/,/,/,/,/
